Assay outcomes deposited in PubChem by several laboratories.
TAAR1 antag – human TAAR1 antagonism. Q96RJ0. CHO RD-HGA16 TAAR1, Fluo-8 calcium fluorescence, antagonist. inhibition, % at 3 µM. 360,000 tested, 1.5% active;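 active = inhibition above a per-plate cutoff, the mean inhibition of test compounds on that plate plus 3 SD, cut at about 49% in these data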;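 also: 0% = DMSO plus EC80 beta-PEA response and 100% = DMSO alone without agonist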
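Assay system: CHO-derived RD-HGA16 cells stably expressing human TAAR1 plus Gα16. Timing: 140 s kinetic read after compound, 140 s after agonist. Technique: kinetic Fluo-8 calcium fluorescence measurement. Measure: % inhibition of agonist calcium response.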
TAAR1 ag – human TAAR1 agonism. Q96RJ0. CHO RD-HGA16 TAAR1, Fluo-8 calcium fluorescence; vehicle wells 0%, saturating PEA agonist 100%. activation, % at 3 µM. 360,000 tested, 0.99% active;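 active = activation above the mean activation of all test compounds in the run plus 3 SD, cut at about 38% in these data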
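System: CHO-derived RD-HGA16 cells with stable Gα16 and human TAAR1. Times: 17-24 h plating, Fluo-8 75 min 37 °C, 30 min RT. Measured by: calcium-sensitive Fluo-8 signal, excitation 470-495, emission 515-575 nm. Read-out basis: % activation relative to PEA EC100 response. Control set: DMSO and PEA EC100. Repeats: no replicates (n 1).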
ANO1 activ – activators or potentiators of mouse TMEM16A chloride channel; Q8BHY3; B-score at 10 µM; 340,000 tested, 0.3% active; HEK293 TMEM16A/YFP-H148Q/I152L, iodide quench fluorescence; stronger effect = lower value;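 active = fluorescence-ratio B-score plate-corrected deviation score at least 3 library SD below zero, with starting fluorescence score within 5 deviations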;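 also: channel opened by trigger with iodide after compound preincubation; score built on the fluorescence ratio of max minus min over baseline; more negative score means more quench and so TMEM16A activation or potentiation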
Target sequence (Q8BHY3 whole entry, looked up): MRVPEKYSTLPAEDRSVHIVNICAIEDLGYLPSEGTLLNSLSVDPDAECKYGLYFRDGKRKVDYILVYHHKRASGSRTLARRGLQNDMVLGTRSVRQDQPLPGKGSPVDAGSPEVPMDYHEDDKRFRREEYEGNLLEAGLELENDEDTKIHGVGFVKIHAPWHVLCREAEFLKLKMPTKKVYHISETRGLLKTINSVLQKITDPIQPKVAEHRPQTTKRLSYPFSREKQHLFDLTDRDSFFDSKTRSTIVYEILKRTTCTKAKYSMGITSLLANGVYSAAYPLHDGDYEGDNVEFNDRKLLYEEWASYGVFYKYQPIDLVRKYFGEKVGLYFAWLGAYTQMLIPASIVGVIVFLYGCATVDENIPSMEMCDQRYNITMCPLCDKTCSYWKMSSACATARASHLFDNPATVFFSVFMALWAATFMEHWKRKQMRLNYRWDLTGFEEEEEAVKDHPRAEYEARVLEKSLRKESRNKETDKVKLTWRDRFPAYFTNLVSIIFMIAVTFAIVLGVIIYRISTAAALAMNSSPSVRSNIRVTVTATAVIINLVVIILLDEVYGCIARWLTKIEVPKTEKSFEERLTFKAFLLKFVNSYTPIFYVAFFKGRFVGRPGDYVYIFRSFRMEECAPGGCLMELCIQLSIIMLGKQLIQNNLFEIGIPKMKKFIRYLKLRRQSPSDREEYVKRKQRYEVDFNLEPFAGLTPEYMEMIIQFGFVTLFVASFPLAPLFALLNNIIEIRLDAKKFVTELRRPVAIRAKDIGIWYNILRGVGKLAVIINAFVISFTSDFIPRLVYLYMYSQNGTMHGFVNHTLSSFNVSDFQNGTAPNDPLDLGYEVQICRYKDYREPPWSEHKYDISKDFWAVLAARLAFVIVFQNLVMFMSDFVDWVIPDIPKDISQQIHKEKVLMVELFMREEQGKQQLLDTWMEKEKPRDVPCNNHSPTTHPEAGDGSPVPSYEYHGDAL
CRFBP-R2 agonist – agonists of human CRF-binding protein/CRF-R2 receptor complex; HEK293 CRF-R2/CRF-BP, calcium dye fluorescence (FLIPR); percent of saturating CRF peptide response; activation, % at 13.2 µM; 350,000 tested, 0.46% active;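 active = activation of at least 50%, plus an integration ratio under a set limit after plate pattern correction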;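 also: plate controls were neutral control wells without compound for no effect and CRF at EC100 for full effect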
CRFBP-R2 block – blocks CRF-induced signaling of the CRF-BP/CRF-R2 complex; HEK293 CRF-R2/CRF-BP, CRF-induced calcium fluorescence; inhibition, % at 11.8 µM; 350,000 tested, 0.59% active;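 active = inhibition of the ligand-induced calcium signal above about 50% at the single tested concentration, limit read from the data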
TMEM16A inh – blocks the mouse calcium-activated chloride channel TMEM16A. Q8BHY3. 310,000 tested, 1.2% active. HEK293 TMEM16A/YFP iodide influx fluorescence, ionomycin. AID 588511. normalized B-score (activity score, 25-100; higher = stronger inhibition) at 10 µM;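 active = ratio plate-corrected score three or more library SD toward inhibition, starting fluorescence score within five deviations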;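 also: score derived from kinetic fluorescence span divided by baseline fluorescence per well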
TAAR1 ag confirm – human TAAR1 agonism, confirmed; shares compounds with TAAR1 ag; CHO RD-HGA16 TAAR1, Fluo-8 calcium fluorescence; scaled: DMSO 0%, maximal phenethylamine 100%; activation, % at 3 µM; 2,400 tested, 82% active; AID 651783;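 active = activation above a cutoff set at the run's mean compound activation plus 3 SD, cut at about 39% in these data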
Ga16 ag counter – nonselective agonism, TAAR1 counter-screen; CHO-Ga16 parental, Fluo-8 calcium fluorescence; normalized to maximal ATP response, DMSO zero; shares compounds with TAAR1 ag; 2,400 tested, 50% active; activation, % at 3 µM;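 active = activation above the run cutoff, the mean activation over all tested wells plus 3 SD, cut at about 12% in these data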;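 also: 0% = DMSO wells and 100% = maximal ATP response on the peak over basal ratio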
TAAR1 desensitize – human TAAR1 agonist that also desensitizes the receptor. shares compounds with TAAR1 ag. CHO RD-HGA16 hTAAR1, Fluo-8 calcium, beta-PEA response inhibition. inhibition, % at 3 µM. 2,400 tested, 46% active;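 active = inhibition above the run cutoff, the mean inhibition of all test compounds plus 3 SD, cut at about 49% in these data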;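 also: beta-PEA stimulus applied at its EC80; loss of beta-PEA calcium signal after compound pretreatment read as receptor desensitization; 0% = DMSO with beta-PEA at EC80 and 100% = DMSO alone without agonist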
Ga16 nonsel ant – counter-screen for TAAR1 agonists: nonselective Ga16 antagonists. shares compounds with TAAR1 ag. CHO-Ga16 ATP-induced calcium, Fluo-8 fluorescence. inhibition, % at 3 µM. AID 651952. 2,400 tested, 39% active;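 active = inhibition above the plate's mean compound inhibition plus 3 SD, computed per plate, cut at about 22% in these data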;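 also: 0% = EC80 ATP with DMSO and 100% = DMSO wells without ATP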
Numbers without * were called inactive. Shown are actives, neighbours in structure and some others; about 3.9% of the full set was active somewhere.

For O=C1CC(N2CCOCC2)C(=O)N1c1ccccc1Cl (stereo unspecified) the results were TAAR1 antag -6.6, TAAR1 ag 9.7, ANO1 activ inactive, CRFBP-R2 agonist 0.3, CRFBP-R2 block -3.8 and TMEM16A inh inactive.
`COc1ccccc1N1CN(CCc2ccccc2)CNC1=S` gave TAAR1 antag 57.0*, TAAR1 ag 82.9*, ANO1 activ inactive, CRFBP-R2 agonist -0.2, CRFBP-R2 block 1.9, TMEM16A inh inactive, TAAR1 ag confirm 101.2*, Ga16 ag counter 5.1, TAAR1 desensitize 83.8* and Ga16 nonsel ant 0.9.
Screening CSc1ccccc1OCc1cc(C(=O)NCCN2CCCc3ccccc32)no1 returned TAAR1 antag 16.9, TAAR1 ag -0.4, ANO1 activ inactive, CRFBP-R2 agonist -0.1, CRFBP-R2 block -9.8 and TMEM16A inh inactive.
`Cc1nc2ccc(NC(=O)C3CCN(S(=O)(=O)c4cccs4)CC3)cc2s1` gave TAAR1 antag -4.6, TAAR1 ag 41.3*, ANO1 activ inactive, CRFBP-R2 agonist -1.1, CRFBP-R2 block -11.3, TMEM16A inh inactive, TAAR1 ag confirm 8.1, Ga16 ag counter 11.9*, TAAR1 desensitize 11.8 and Ga16 nonsel ant 12.8.
CC(=NCCc1ccccc1)C1=C(O)CCC1=O was read as TAAR1 antag 74.4*, TAAR1 ag 105.3*, ANO1 activ inactive, CRFBP-R2 agonist -1.4, CRFBP-R2 block -32.6, TMEM16A inh inactive, TAAR1 ag confirm 98.3*, Ga16 ag counter 1.0, TAAR1 desensitize 73.4* and Ga16 nonsel ant 7.8.
Cc1cc(C(=O)N/N=C/c2ccc([N+](=O)[O-])o2)c(C)o1 was read as TAAR1 antag -9.7, TAAR1 ag -1.2, ANO1 activ inactive, CRFBP-R2 agonist 0.0, CRFBP-R2 block 0.5 and TMEM16A inh inactive.
Screening O=C(O)COCC(=O)NCc1csc2ccccc12 returned TAAR1 antag -40.4, TAAR1 ag 51.4*, ANO1 activ inactive, CRFBP-R2 agonist -1.8, CRFBP-R2 block -3.6, TMEM16A inh inactive, TAAR1 ag confirm 54.9*, Ga16 ag counter -0.3, TAAR1 desensitize 26.3 and Ga16 nonsel ant 5.8.
`O=C(COC(=O)/C=C/c1ccc(OC(F)F)cc1)NCc1cccs1` gave TAAR1 antag 61.2*, TAAR1 ag 82.3*, ANO1 activ inactive, CRFBP-R2 agonist -1.1, CRFBP-R2 block 16.5, TMEM16A inh inactive, TAAR1 ag confirm 15.3, Ga16 ag counter 10.6, TAAR1 desensitize -1.3 and Ga16 nonsel ant 5.2.
Screening COc1ccc(C(=O)NC(=S)NNC(=O)c2ccncc2)cc1Br returned TAAR1 antag 14.0, TAAR1 ag 60.4*, ANO1 activ inactive, CRFBP-R2 agonist 4.1, CRFBP-R2 block -11.2, TAAR1 ag confirm 34.8, Ga16 ag counter 32.2*, TAAR1 desensitize 22.5 and Ga16 nonsel ant 18.2.
COc1ccccc1C(=O)NC(=S)NNC(=O)c1sc2ccccc2c1Cl was read as TAAR1 antag 74.4*, TAAR1 ag 117.4*, ANO1 activ -7.78*, CRFBP-R2 agonist 250.7*, CRFBP-R2 block -254.4, TMEM16A inh 100*, TAAR1 ag confirm 165.5*, Ga16 ag counter 124.0*, TAAR1 desensitize 106.0* and Ga16 nonsel ant 86.9*.
For O=C(NCCc1ccccc1)c1ccc(Br)o1 the results were TAAR1 antag 27.3, TAAR1 ag 67.4*, ANO1 activ inactive, CRFBP-R2 agonist -1.3, CRFBP-R2 block 1.2, TMEM16A inh inactive, TAAR1 ag confirm 77.3*, Ga16 ag counter 3.3, TAAR1 desensitize 39.9 and Ga16 nonsel ant 0.7.
Screening O=C(CN1CCN(C(=O)C2COc3ccccc3O2)CC1)Nc1ccc(F)cc1 (stereo unspecified) returned TAAR1 antag -11.9, TAAR1 ag 6.4, ANO1 activ inactive, CRFBP-R2 agonist -3.0, CRFBP-R2 block 4.5 and TMEM16A inh inactive.
Screening Cc1ccc(Nc2nc(N)nc(CN3CCc4ccccc4C3)n2)cc1 returned TAAR1 antag 4.6, TAAR1 ag 52.1*, ANO1 activ inactive, CRFBP-R2 agonist 0.1, CRFBP-R2 block -2.5, TMEM16A inh inactive, TAAR1 ag confirm 68.7*, Ga16 ag counter -1.2, TAAR1 desensitize -2.2 and Ga16 nonsel ant 0.8.
For Cc1ccc(-c2cc(C(=O)NC3CCCC3)no2)cc1 the results were TAAR1 antag 12.8, TAAR1 ag 50.9*, ANO1 activ inactive, CRFBP-R2 agonist 1.2, CRFBP-R2 block -13.1, TMEM16A inh inactive, TAAR1 ag confirm 10.1, Ga16 ag counter 6.0, TAAR1 desensitize 6.9 and Ga16 nonsel ant 12.9.
Screening c1ccc(CSc2ncn[nH]2)nc1 returned TAAR1 antag 6.7, TAAR1 ag 0.8, ANO1 activ inactive, CRFBP-R2 agonist -1.4, CRFBP-R2 block 5.9 and TMEM16A inh inactive.
COc1ccc2cc(C(c3nnnn3CCc3ccccc3)N3CCCC(C)C3)c(=O)[nH]c2c1 (stereo unspecified) was read as TAAR1 antag 30.4, TAAR1 ag 53.9*, ANO1 activ inactive, CRFBP-R2 agonist 4.5, CRFBP-R2 block -14.1, TMEM16A inh inactive, TAAR1 ag confirm 58.5*, Ga16 ag counter 2.8, TAAR1 desensitize 18.0 and Ga16 nonsel ant 14.0.
